Experimental data as given in ChEMBL document CHEMBL1140176, “Intracellular trapping of cycloSal-pronucleotides: modification of prodrugs with amino acid esters” (J Med Chem, 2008).

How the values were obtained:
[1] = tested on: Human immunodeficiency virus 1; experiment: Antiviral activity against HIV1 in human CEM cells; assay type: functional, organism-based; conditions: Human immunodeficiency virus 1, CCRF-CEM
How it was run: (§1)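 CEM/0 cells at 4 × 10⁵ cells/mL infected with HIV-1 or HIV-2 (ROD, stocks from infected MT-4 supernatants) at ~100 CCID₅₀/mL, mixed 1:1 with serial compound dilutions. Giant cell formation scored microscopically after 4-5 days.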

[2] = (§2) Stability in human CEM cell extract assessed as hydrolysis half life at pH 6.9; assay type: ADME, CCRF-CEM; conditions: CEM cell extract
[3] = (§3) Cytotoxicity against human CEM cells; assay type: cell-based, CCRF-CEM; conditions: CEM cells
How it was run: (§4)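 Wild-type CEM cells exposed to test compound dilutions. Value reported as 50% cytotoxic concentration.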

[4] = tested on: Human immunodeficiency virus 2; experiment: Antiviral activity against HIV2 ROD in thymidine kinase deficient human CEM cells; assay type: functional, organism-based, CCRF-CEM
How it was run: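 Thymidine kinase-deficient CEM/TK⁻ cells at 4 × 10⁵ cells/mL infected with HIV-2 ROD at ~100 CCID₅₀/mL, then mixed 1:1 with compound dilutions. Microscopic scoring of giant cell formation at 4-5 days. EC50 is the mean of two to three independent experiments.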

[5] = Stability in 25 mM phosphate buffer assessed as hydrolysis half life at pH 7.3; assay type: physicochemical; conditions: for half-life: phosphate buffer; for t1/2: buffer
[6] = tested on: Human immunodeficiency virus 2; experiment: Antiviral activity against HIV2 ROD in human CEM cells; assay type: functional, organism-based, CCRF-CEM; how it was run: as §1
CCRF-CEM [7] = experiment: as §3; assay type: cell-based; conditions: ccrf-cem; how it was run: as §4
Serum = experiment: Stability in human serum assessed as hydrolysis half life at pH 6.8; assay type: ADME, cell-free
How it was run: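 Human serum at 50%, diluted with phosphate buffered saline to pH 6.8. Triester conversion followed over time and hydrolysis half-life derived.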

CCRF-CEM [8] = experiment: as §2; assay type: ADME; conditions: ccrf-cem
[9] = Human immunodeficiency virus 2, ROD, CCRF-CEM

| SMILES | EC50 [1] [nM] | half-life [2] [min] | CC50 [3] [µM] | EC50 [4, 9] [µM] | half-life [5] [min] | EC50 [6, 9] [nM] | CC50 (CCRF-CEM [7]) [µM] | EC50 ([4]; ccrf-cem) [µM] | t1/2 [5] [h] | t1/2 (Serum) [h] | t1/2 (CCRF-CEM [8]) [min] | EC50 ([6]; ccrf-cem) [nM] |
| --- | --- | --- | --- | --- | --- | --- | --- | --- | --- | --- | --- | --- |
| COC(=O)[C@H](C)NC(=O)CCc1ccc2c(c1)COP(=O)(OC[C@@H]1C=C[C@H](n3cc(C)c(=O)[nH]c3=O)O1)O2 (some centres not stated) | 800 | 66 | 152 | 2.5 | 384 | 700 | – | – | – | – | – | – |
| Cc1cn([C@H]2C=C[C@@H](COP3(=O)OCc4cc(CCC(=O)N[C@@H](C)C(=O)OCc5ccccc5)ccc4O3)O2)c(=O)[nH]c1=O (stereo in doubt; form 3) | 300 | – | – | – | 384 | 400 | 23 | 0.3 | – | – | – | – |
| Cc1cn([C@H]2C=C[C@@H](COP3(=O)OCc4cc(CCC(=O)N5CCC[C@H]5C(=O)OCc5ccccc5)ccc4O3)O2)c(=O)[nH]c1=O (some centres not stated) | 700 | 24 | 46 | 21 | 366 | 1100 | – | – | – | – | – | – |
| COC(=O)CNC(=O)CCc1ccc2c(c1)COP(=O)(OC[C@@H]1C=C[C@H](n3cc(C)c(=O)[nH]c3=O)O1)O2 (some centres not stated) | 2000 | 270 | 220 | 4 | 390 | 1600 | – | – | – | – | – | – |
| Cc1cn([C@H]2C=C[C@@H](COP3(=O)OCc4cc(CCC(=O)NCC(=O)OCc5ccccc5)ccc4O3)O2)c(=O)[nH]c1=O (some centres not stated) | 310 | 288 | 75 | 0.4 | 372 | 470 | – | – | – | – | – | – |
| Cc1cn([C@H]2C=C[C@@H](CO)O2)c(=O)[nH]c1=O [STAVUDINE] | 480 | – | 234 | 47.5 | – | 630 | – | – | – | – | – | – |
| COC(=O)[C@@H](C)NC(=O)CCc1ccc2c(c1)COP(=O)(OC[C@@H]1C=C[C@H](n3cc(C)c(=O)[nH]c3=O)O1)O2 (some centres not stated) | 400 | 372 | 61 | 4.2 | 300 | 400 | – | – | – | – | – | – |
| Cc1cn([C@H]2C=C[C@@H](COP3(=O)OCc4cc(CCC(=O)N[C@@H](C)C(=O)OCc5ccccc5)ccc4O3)O2)c(=O)[nH]c1=O (stereo in doubt; form 2) | – | 30 | – | – | – | – | 61 | 1 | 8.8 | 1.3 | – | – |
| Cc1cn([C@H]2C=C[C@@H](COP3(=O)OCc4cc(CCC(=O)N[C@@H](C)C(=O)OCc5ccccc5)ccc4O3)O2)c(=O)[nH]c1=O (stereo in doubt; form 1) | – | – | – | – | – | – | 48 | – | 4.5 | 4.4 | 30 | 300 |
| Cc1cn([C@H]2C=C[C@@H](COP3(=O)OCc4cc(CCC(=O)N[C@@H](C)C(=O)OC(C)(C)C)ccc4O3)O2)c(=O)[nH]c1=O (some centres not stated) | 300 | 408 | 53 | 3.8 | 342 | 400 | – | – | – | – | – | – |
| Cc1cn([C@H]2C=C[C@@H](COP3(=O)OCc4cc(CCC(=O)N[C@@H](C)C(=O)O)ccc4O3)O2)c(=O)[nH]c1=O (some centres not stated) | 500 | 420 | 77 | 4.1 | 720 | 400 | – | – | – | – | – | – |
| COC(=O)[C@@H]1CCCN1C(=O)CCc1ccc2c(c1)COP(=O)(OC[C@@H]1C=C[C@H](n3cc(C)c(=O)[nH]c3=O)O1)O2 (some centres not stated) | 1300 | 66 | 182 | 2.8 | 474 | 1600 | – | – | – | – | – | – |
| Cc1cn([C@H]2C=C[C@@H](COP3(=O)OCc4cc(CCC(=O)O)ccc4O3)O2)c(=O)[nH]c1=O (some centres not stated) | 140 | – | 74 | 50 | 780 | 800 | – | – | – | – | – | – |
